Published values collected from several papers.
Protocols differ between the studies behind these lines.
Target: Ephrin type-A receptor 1 (EPHA1, Homo sapiens, UniProt P21709)
One construct used (P21709 26-976): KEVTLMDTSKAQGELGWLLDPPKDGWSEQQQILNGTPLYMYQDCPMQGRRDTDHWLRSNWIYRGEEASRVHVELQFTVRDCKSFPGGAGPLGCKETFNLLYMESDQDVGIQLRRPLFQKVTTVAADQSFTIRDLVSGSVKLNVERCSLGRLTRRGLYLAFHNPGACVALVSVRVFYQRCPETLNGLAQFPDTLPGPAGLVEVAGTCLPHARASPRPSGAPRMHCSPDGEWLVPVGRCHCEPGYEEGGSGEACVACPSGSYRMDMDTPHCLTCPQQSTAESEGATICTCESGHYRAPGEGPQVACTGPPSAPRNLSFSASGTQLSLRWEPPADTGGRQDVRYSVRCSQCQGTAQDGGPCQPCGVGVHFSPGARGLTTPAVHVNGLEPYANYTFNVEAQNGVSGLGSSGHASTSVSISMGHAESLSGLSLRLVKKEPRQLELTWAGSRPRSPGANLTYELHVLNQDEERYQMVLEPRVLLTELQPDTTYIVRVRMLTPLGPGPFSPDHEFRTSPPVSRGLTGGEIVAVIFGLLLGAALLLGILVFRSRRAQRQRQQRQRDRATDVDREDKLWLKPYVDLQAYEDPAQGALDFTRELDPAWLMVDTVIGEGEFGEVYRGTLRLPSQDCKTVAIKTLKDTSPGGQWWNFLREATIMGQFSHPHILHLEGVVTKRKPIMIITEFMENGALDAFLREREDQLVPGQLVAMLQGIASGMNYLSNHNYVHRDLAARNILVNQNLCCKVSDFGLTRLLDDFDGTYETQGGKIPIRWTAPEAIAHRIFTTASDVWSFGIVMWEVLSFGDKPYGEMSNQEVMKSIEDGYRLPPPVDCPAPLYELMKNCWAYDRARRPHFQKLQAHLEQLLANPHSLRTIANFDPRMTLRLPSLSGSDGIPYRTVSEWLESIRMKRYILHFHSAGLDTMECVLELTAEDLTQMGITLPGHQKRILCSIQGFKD

SMILES	test	conditions	measurement	result
O=C1CCc2cc(Nc3cc(OC4CCOCC4)c([N+](=O)[O-])cc3Cl)ccc2N1	cell-free assay, competition with immobilised ligand	1 µM	remaining binding	81%
CC(C)(O)[C@H]1CC[C@H](Nc2ccc3ncc(-c4cccc(C(F)(F)F)c4)n3n2)CC1	enzyme activity, inhibitor	1 µM	remaining activity	99.6%
O=C(Nc1cnn(-c2csc(C(=O)NC3COC3)c2)c1)Nc1c(F)cccc1Cl	enzyme activity, inhibitor	5 µM	remaining activity	88.4%
COc1cc2ncnc(Nc3ccc(Oc4ccccc4)cc3C)c2cc1OC	enzyme activity, inhibitor	1 µM	inhibition	11%
Nc1ncnc2occ(-c3ccc(NC(=O)Nc4cc(C(F)(F)F)ccc4F)cc3)c12	cell-free assay	20 µM	remaining signal	0.5%
O=C1Nc2ccc(Cl)cc2C1=Cc1cc(Cl)c(O)c(Cl)c1	cell-free assay	0.5 µM	remaining signal	88.9%
CO[C@@H](C)c1c(Nc2ccc([C@@H](N(C)C(=O)C3CCS(=O)(=O)CC3)C(F)(F)F)cc2)cnc2cc(Cl)nn12	cell-free assay, competition with immobilised ligand	1 µM	remaining binding	97%
c1ccc(CNc2nc(N3CCOc4ccccc43)nc3c2CCCC3)cc1	target engagement in cells, inhibitor, chemoproteomics	20 mM	inhibition	-26.1%
Cc1cc(NC(=O)c2cccc3cc(-c4cccc5[nH]nc(N)c45)ccc23)ccc1F	enzyme activity, inhibitor	0.1 µM	activity vs control	102%
CCCCNc1ncc2c(-c3ccc(F)cc3)nn(C[C@H]3CC[C@H](N)CC3)c2n1	target engagement in cells, inhibitor, chemoproteomics	20 mM	inhibition	> 97%
CCN(CC)c1ccc(C2=NNC(=O)CC2C)cc1[N+](=O)[O-] (centres unmarked)	enzyme activity, inhibitor	10 µM	remaining activity	112%
COc1ccc2c(c1)O[C@H](c1ccc(OC)c(OC)c1)C[C@@H]2NC(=O)C1(c2ccc3c(c2)OC(F)(F)O3)CC1	cell-free assay, competition with immobilised ligand	1 µM	remaining binding	88%
Cc1ccc(Nc2nccc(N(C)c3ccc4c(C)n(C)nc4c3)n2)cc1S(N)(=O)=O	enzyme activity, inhibitor	10 µM	inhibition	85%
Cc1ccc(C(=O)NCc2ccsc2)cc1C#Cc1cn(C(C)C)c2ncnc(N)c12	enzyme activity, inhibitor	1 µM	activity vs control	45%
COc1cc(-c2cc(-c3ccc(N4CCNCC4)cc3)cnc2C)cc(OC)c1OC	enzyme activity, inhibitor	1 µM	inhibition	16%
CNC(=O)c1cc(Oc2ccc(NC(=O)Nc3ccc(Cl)c(C(F)(F)F)c3)cc2)ccn1	enzyme activity, inhibitor	10 µM	inhibition	94%
C[C@@H]1CCN(C(=O)CC#N)C[C@@H]1N(C)c1ncnc2[nH]ccc12	cell-free assay	0.5 µM	remaining signal	98%
CN(C)C(=O)Cn1cc(-c2nc(C3(c4ccc(-c5cnc(N)nc5)cc4)CC3)no2)cn1	cell-free assay, competition with immobilised ligand	1 µM	remaining binding	100%
CC(C)(C)c1nc(-c2cccc(NS(=O)(=O)c3c(F)cccc3F)c2F)c(-c2ccnc(N)n2)s1	enzyme activity, inhibitor, radiometric	1 µM	remaining activity	81%
O=C(Nc1cccnn1)N1CCC(=Cc2cccc(Oc3ccc(C(F)(F)F)cn3)c2)CC1	cell-free assay, competition with immobilised ligand	1 µM	remaining binding	100%
Cc1ccc(C(=O)Nc2ccc(CN3CCN(C)CC3)c(C(F)(F)F)c2)cc1C#Cc1cnc2cccnn12	cell-free assay	23.5 nM	remaining signal	55%
N#CCCc1ccc2c(c1)-c1[nH]c3ccc([N+](=O)[O-])cc3c1CC(=O)N2	cell-free assay	0.5 µM	remaining signal	91.7%
O=C(NCCCC1CCCCC1)c1ccc(CNC(=O)c2cnn(-c3ccccc3)c2C(F)(F)F)cc1	cell-free assay, competition with immobilised ligand	0.1 µM	remaining binding	100%
CCN(CC)CCNC(=O)c1c(C)[nH]c(/C=C2\C(=O)Nc3ccc(F)cc32)c1C	enzyme activity, inhibitor	0.3 µM	inhibition	1%
Cc1sc(C(=O)NC2COC2)cc1-n1cc(NC(=O)Nc2c(F)cccc2Cl)cn1	enzyme activity, inhibitor	10 µM	remaining activity	88.5%
Cn1nc(C(=O)NCc2ccc(C(=O)O)cc2)cc1-c1ccc2[nH]ccc2c1	cell-free assay, competition with immobilised ligand	0.1 µM	remaining binding	95%
